Screening data: PubChem BioAssay, several laboratories
In the library only some 1.2% were active in any assay of this set; here they are far more common.
CaV13 FRET inh: Primary screen for inhibitors of IQ motif and Ca2+-dependent inactivation inhibitor domain binding in CACNA1D, Förster resonance energy transfer in living cells, …; HEK cells, CFP/YFP FRET ICDI-IQ, plate reader, 10 min; percent FRET-ratio fall versus neutral wells; inhibition, % at 12.3 µM; 340,000 tested, 0.098% active;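 active = mean replicate inhibition of at least 30% and at least 1% of replicates passing that level; inconclusive = only one of the two criteria is met; inactive = neither criterion is met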;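 note: 0% = median of the neutral control wells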
Runt-SMMHC FRET: Runt domain-CBFb-SMMHC interaction inhibition; Cerulean-Runt/Venus-CBFb-SMMHC FRET ratio 530/480, 1 h; inhibition, % at 20 µM; 220,000 tested, 0.74% active;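 active = mean inhibition across duplicate retests at 20 µM reaching about 50%, limit read from the data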;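 note: 0% = DMSO wells and 100% = wells with excess untagged CBFb-SMMHC; inhibitors lower the FRET ratio by blocking Runt binding to CBFb-SMMHC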
Target sequence (Q01196 whole entry, looked up, the tested form may be a part): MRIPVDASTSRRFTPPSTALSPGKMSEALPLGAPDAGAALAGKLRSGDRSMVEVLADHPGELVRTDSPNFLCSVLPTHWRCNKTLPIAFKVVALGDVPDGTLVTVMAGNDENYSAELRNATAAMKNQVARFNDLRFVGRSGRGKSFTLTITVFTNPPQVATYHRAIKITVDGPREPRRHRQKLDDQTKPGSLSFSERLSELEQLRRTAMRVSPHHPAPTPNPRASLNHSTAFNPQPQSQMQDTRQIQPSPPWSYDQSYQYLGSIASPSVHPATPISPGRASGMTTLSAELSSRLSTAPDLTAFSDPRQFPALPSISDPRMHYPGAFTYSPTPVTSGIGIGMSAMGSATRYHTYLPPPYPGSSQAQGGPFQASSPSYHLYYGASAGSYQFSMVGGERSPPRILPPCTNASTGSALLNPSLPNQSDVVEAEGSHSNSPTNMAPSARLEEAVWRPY
Target sequence (Q13951 whole entry, looked up, the tested form may be a part): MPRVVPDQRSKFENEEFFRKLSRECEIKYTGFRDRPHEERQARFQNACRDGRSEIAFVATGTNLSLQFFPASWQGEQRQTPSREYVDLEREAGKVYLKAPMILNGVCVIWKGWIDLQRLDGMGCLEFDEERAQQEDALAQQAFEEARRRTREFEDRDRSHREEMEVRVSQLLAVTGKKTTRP
Runt-CBFb FRET: Runt domain-CBFb interaction inhibition; Q01196+Q13951; Cerulean-Runt/Venus-CBFb FRET ratio 530/480, 1 h; inhibition, % at 20 µM; 220,000 tested, 0.46% active; AID 1496;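 active = inhibition over about 50% at 20 µM in the single-dose screen, limit read from the data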;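 note: 0% = DMSO wells and 100% = excess unlabeled CBFb competitor control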
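Schedule: protein complex preformed 1 h, compound exposure 1 h, room temperature, dark; test system: Cerulean-labeled Runt domain protein; amount: 100 nM per protein; buffer or medium: Tris 50 mM pH 7.5, KCl, K2SO4, 0.01% BSA; read-out: loss of energy transfer signal; detection: FRET fluorescence; controls: 5 µM unlabeled CBFb as full-inhibition high control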
RanGTP-Impb inh: inhibitors of RanGTP-importin-beta interaction, primary screen, biochemical, FRET, CFP-Ran, YFP-importin-beta, homogeneous; cell-free CFP-Ran/YFP-importin-beta FRET ratio; inhibition, % (test concentration not listed); 300,000 tested, 1.1% active; AID 2216;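 active = more than half of the replicate wells show a fall in the fluorescence ratio signal beyond about 16%, limit read from the data, passing the limit was not always enough; inconclusive = exactly half of the replicate wells pass the set limit; inactive = fewer than half of replicates pass the limit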;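 note: 0% = DMSO wells and 100% = Ran loaded with GDP instead of GTP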
Numbers without * were called inactive; u = inconclusive; x = no result given.

SMILES	CaV13 FRET inh	Runt-SMMHC FRET	Runt-CBFb FRET	RanGTP-Impb inh
O=C(CCC1N=C2c3ccccc3N=C(SCc3ccc(Cl)cc3)N2C1=O)NCc1ccco1 (centres undefined)	x	-0.5	-3.1	27.3*
Cc1cccn2c(=O)c3cc(C(=O)NC4CCCC4)c(=N)n(CC4CCCO4)c3nc12 (centres undefined)	5.8	x	x	191.6*
COC(=O)Cc1ccc(OC(=O)CCS(=O)(=O)c2ccc(C)cc2)cc1	-6.2	x	x	-1.5
Cc1cc(=O)oc2c(CN3CCCC3)c(O)ccc12	-12.3	x	x	8.7
CCCc1cc(Nc2c(C)n(C)n(-c3ccccc3)c2=O)n2c(nc3ccccc32)c1C#N	-1.7	44.0	26.6	107.4*
CCn1c(/C=C/c2c(C)[nH]c3ccccc23)nc2ccccc2c1=O	-5.2	59.0*	19.0	-25.7
COc1ccc(CNC2CCSc3ccccc32)cc1OC (centres undefined)	-4.3	x	x	1.4
CCc1nc2sc(C(C)=O)c(N)c2c2c1CCCC2	-2.5	81.0*	34.1	28.0*
Cc1ccc(C(=O)NCc2ccncc2)cc1S(=O)(=O)N1CCCCC1	-6.3	x	x	-1.4
CCC(C)Sc1ccc(-c2nc3cnccn3c2NC2CCCCC2)cc1 (centres undefined)	-17.4	x	x	30.1*
CC1(C(=O)O)Sc2[nH]c(=O)sc2C2c3ccccc3OC(=O)C21 (centres undefined)	-5.7	2.1	12.6	47.8*
Cc1cccc(N(CC(=O)NC(C)C)C(=O)c2ccc(N3CCCC3)nc2)c1	-4.3	-3.5	0.2	-1.2
O=c1c(O)c(-c2ccc3c(c2)OCO3)oc2ccccc12	-3.0	-52.8	-22.0	32.0*
CC1Cc2cc(S(=O)(=O)CCC(=O)NCc3ccco3)ccc2N1C(=O)C1CC1 (centres undefined)	-15.4	x	x	-0.3
C=CCN1C(=O)/C(=C2/Sc3ccc(OC)cc3N2C)SC1=Nc1ccccc1	-1.5	-22.2	6.1	-11.2
O=C(c1cccs1)c1ccc(-c2cccs2)s1	-15.2	49.6	19.4	41.7*
Cc1ccc(-c2ccc(C3C(C#N)=C(N)Oc4n[nH]c(C)c43)o2)cc1 (centres undefined)	-6.4	-29.6	3.4	39.3*
CCCCCNc1nc2sc3c(c2c(=O)n1-c1cccc(Cl)c1)CCN(C)C3	-2.8	102.8*	43.5	44.1*
CCCN(CCC)c1nc2ccccc2nc1C(C#N)C(=O)OC(C)COC (centres undefined)	x	x	x	23.1*
OC[C@@H]1CN(Cc2ccc3c(c2)OCO3)C[C@H](n2cnc3c(NC4CC4)ncnc32)O1	-9.8	x	x	x
CCCCn1c(=O)nc2n(-c3ccc(C)cc3)c3ccccc3cc-2c1=O	-4.8	82.3*	54.3*	59.6*
COc1ccc(Br)cc1S(=O)(=O)n1ccnc1C	-2.7	7.6	-0.5	1.3
C[C@@H]1CN([C@@H](C)CO)C(=O)CCCn2cc(nn2)CO[C@H]1CN(C)C(=O)Nc1ccc(N2CCN(C)CC2)cc1	-5.5	x	x	x
CC(=O)Nc1nc2c(F)cccc2s1	-3.1	x	x	-0.6
O=C1Nc2ccccc2S/C1=C/c1cccs1	-4.0	-13.8	-1.5	-2.1
SMILES	CaV13 FRET inh	Runt-SMMHC FRET	Runt-CBFb FRET	RanGTP-Impb inh
CCN(CC)c1ncnc2sc(C(=O)N3CCN(c4ccccc4)CC3)c(C)c12	-0.1	3.3	0.1	2.5
N#C/C(=C\c1c(N2CCCCC2)nc2ccccn2c1=O)C(=O)NC1CCS(=O)(=O)C1 (centres undefined)	-1.3	80.6*	4.2	79.5*
CC(=O)C1=C(c2ccccc2)OC(N)=C(C#N)C1c1ccccc1F (centres undefined)	-2.3	-6.0	-5.1	2.0
CCCCNc1nc2sc3c(c2c(=O)n1-c1cccc(Cl)c1)CCN(C)C3	-4.4	126.4*	48.9	30.2*
CCOC(=O)c1cc2c(=O)n3cccc(C)c3nc2n(CC2CCCO2)c1=NC(C)=O (centres undefined)	-9.6	x	x	21.6*
CCOC(=O)C1=CC[C@]2(C)c3c(c4ccccc4n3C)C(=O)C1N2C	-2.8	x	x	x
CCOC(=O)C1C(=O)C=C(c2ccc(NS(C)(=O)=O)cc2)CC1c1ccco1 (centres undefined)	-11.3	-19.8	78.8*	6.3
COc1cc(C2NC(=O)NC(C)=C2C(=O)OCc2ccc(C)cc2)cc(OC)c1OC (centres undefined)	-20.2	x	x	28.8*
CCN(CC(=O)NCc1ccc(Cl)cc1)C(=O)Cc1ccccc1[N+](=O)[O-]	-5.8	x	x	-3.0
CSc1nc(=S)c2[nH]c(=S)[nH]c2[nH]1	-1.7	51.2*	13.2	-2.1
COC(=O)c1ccc2c(c1)N(Cc1nc(-c3ccc(Cl)cc3)oc1C)C(=O)C1CCCN21 (centres undefined)	-5.3	x	x	4.6
COc1cc(OC)cc(C(=O)c2c(C)c(C#N)c3ccccn23)c1	-2.0	x	x	-2.3
Clc1ccc(CN2CCN(c3ncc(Cc4ccccc4)cn3)CC2)c(Cl)c1	-9.5	x	x	x
COc1ccc2c(=O)cc(-c3ccccc3F)oc2c1	-4.7	-5.8	-0.3	0.4
CC(=O)c1sc(Nc2nc3ccc(F)cc3s2)nc1C	x	79.3*	58.9*	47.3*
COc1cccc(C(=O)/C=C2\Sc3ccccc3N2C)c1	-5.3	55.3*	44.1	1.6
CC(=O)N1CCc2[nH]c3ccccc3c2C1	-4.6	-19.0	-11.1	37.9*
COc1cccc(C2C(C#N)=C(N)Oc3cc(N)ccc32)c1OC (centres undefined)	-2.6	100.2*	72.0*	105.2*
Cc1nc2ccc(S(=O)(=O)N3CCCCC3)cc2s1	-2.5	x	x	2.0
N#Cc1c(N)nc2c(c1-c1ccc(Br)s1)CCCC2	-5.7	10.1	2.8	5.1
COc1cc(OC)cc(C(=O)NCC2CCN(C(=O)C(=O)c3cc4ccccc4o3)CC2)c1	-9.2	x	x	x
CCn1c(/C=C/c2cccc([N+](=O)[O-])c2)nc2ccccc2c1=O	-4.0	-4.3	-1.8	-0.1
Cc1cccn2c(=O)c3cc(S(=O)(=O)c4ccc(F)cc4)c(=N)n(Cc4ccco4)c3nc12	27.8	81.2*	9.8	84.4*
Cc1cc(Nc2c(C)n(C)n(-c3ccccc3)c2=O)n2c(nc3ccccc32)c1C#N	-0.8	54.3	32.4	107.1*
CN(c1ccc(C(=O)N/N=C/c2cccc([N+](=O)[O-])c2)cc1)S(=O)(=O)c1ccccc1	-7.2	x	x	27.7*
SMILES	CaV13 FRET inh	Runt-SMMHC FRET	Runt-CBFb FRET	RanGTP-Impb inh
COc1cc(/C=N/NC(=S)Nc2cccc(Cl)c2C)ccc1OCC(=O)N1CC(C)OC(C)C1 (centres undefined)	-4.1	0.3	-0.8	-1.8
CC1CCN(C(=O)c2ccc(NS(=O)(=O)c3cccs3)cc2)CC1	-2.4	x	x	0.6
N#C/C(=C\c1cccs1)c1nc2ccccc2[nH]1	-19.4	-3.4	0.6	1.4
C=CCNc1nc(N2CCCCC2)c(C#N)c2c1CN(Cc1ccccc1)CC2	x	0.4	10.0	51.8*
COc1ccc(C(=O)Nc2nnc(CC(=O)N/N=C/c3ccc(O)cc3O)s2)cc1	-13.7	x	x	108.4*
COc1cc([C@@H]2[C@H]3CNCC=C3C(C#N)=C(N)C2(C#N)C#N)ccc1OC(C)C	-5.8	52.0	6.9	62.7*
CCN(CC)CCCN1C(=O)C(=O)/C(=C(/O)c2ccc(Cl)cc2)C1c1ccccn1 (centres undefined)	-4.3	-3.2	0.4	0.9
Cc1cccn2c(=O)c3cc(C(=O)NCc4ccco4)c(=N)n(C4CCCC4)c3nc12	6.3	x	x	130.0*
